Assay results as given in ChEMBL document CHEMBL2375276, “Antibacterial oxazolidinone analogues having a N-hydroxyacetyl-substituted seven-membered [1,2,5]triazepane or [1,2,5]oxadiazepane C-ring unit” (Eur J Med Chem, 2013).
In brackets after ≈: the same amount, converted by molar mass.

What was measured:
Format in all cases: functional
Haemophilus influenzae [1] = assay: Antibacterial activity against Haemophilus influenzae SR27914 clinical isolate assessed as growth inhibition by CLSI broth microdilution method
Procedure, shortened: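 MIC by CLSI broth microdilution using Haemophilus test medium.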

Streptococcus pneumoniae [2] = assay: Antibacterial activity against Streptococcus pneumoniae SR26207 clinical isolate assessed as growth inhibition by CLSI broth microdilution method
Procedure, shortened: (§1)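 MIC by CLSI broth microdilution in cation-adjusted Mueller-Hinton broth; S. pneumoniae medium supplemented with 5% lysed horse blood.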

Moraxella catarrhalis [3] = assay: Antibacterial activity against Moraxella catarrhalis SR26840 clinical isolate assessed as growth inhibition by CLSI broth microdilution method; procedure, shortened: as §1
Enterococcus faecium [4] = assay: Antibacterial activity against Enterococcus faecium SR7940 clinical isolate assessed as growth inhibition by CLSI broth microdilution method; procedure, shortened: as §1
Enterococcus faecalis [5] = assay: Antibacterial activity against Enterococcus faecalis SR1004 clinical isolate assessed as growth inhibition by CLSI broth microdilution method; procedure, shortened: as §1
Staphylococcus aureus [6] = assay: Antibacterial activity against linezolid-resistant Staphylococcus aureus NRS271 assessed as growth inhibition by CLSI broth microdilution method
Procedure, shortened: (§2)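 MIC by CLSI broth microdilution in cation-adjusted Mueller-Hinton broth. Lowest concentration inhibiting growth taken as MIC.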

Staphylococcus aureus [7] = assay: Antibacterial activity against Staphylococcus aureus Smith assessed as growth inhibition by CLSI broth microdilution method; procedure, shortened: as §1
Staphylococcus aureus [8] = assay: Antibacterial activity against Staphylococcus aureus SR20549 clinical isolate assessed as growth inhibition by CLSI broth microdilution method; procedure, shortened: as §1
Staphylococcus aureus [9] = assay: Antibacterial activity against methicillin-resistant Staphylococcus aureus SR3637 infected in JCL/ICR mouse systemic infection model assessed as mortality administered as po measured over 7 days; conditions: 168 h
Procedure, shortened: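 Five-week-old male JCL/ICR mice (20–25 g), five per group. Infected intraperitoneally with 0.5 or 1.0 mL bacterial suspension (about 100× LD50). Oral dosing 1 h post-infection. Mortality followed 7 days; ED50 with 95% confidence limits by logit method.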

Staphylococcus aureus [10] = assay: Antibacterial activity against methicillin-resistant Staphylococcus aureus SR3637 infected in JCL/ICR mouse systemic infection model assessed as mortality administered as iv measured over 7 days; conditions: 168 h
Procedure, shortened: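 Five-week-old male JCL/ICR mice (20–25 g), five per group. Infected intraperitoneally with 0.5 or 1.0 mL bacterial suspension (about 100× LD50). Intravenous dosing 1 h post-infection. Mortality followed 7 days; ED50 with 95% confidence limits by logit method.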

Staphylococcus aureus [11] = assay: Antibacterial activity against methicillin-resistant Staphylococcus aureus SR3637 assessed as growth inhibition by CLSI broth microdilution method; procedure, shortened: as §2
Haemophilus influenzae [12] = assay: Ratio of eperezolid MIC to compound MIC for Haemophilus influenzae SR27914 clinical isolate
Streptococcus pneumoniae [13] = assay: Ratio of eperezolid MIC to compound MIC for Streptococcus pneumoniae SR26207 clinical isolate
Moraxella catarrhalis [14] = assay: Ratio of eperezolid MIC to compound MIC for Moraxella catarrhalis SR26840 clinical isolate
Enterococcus faecium [15] = assay: Ratio of eperezolid MIC to compound MIC for Enterococcus faecium SR7940 clinical isolate
Enterococcus faecalis [16] = assay: Ratio of eperezolid MIC to compound MIC for Enterococcus faecalis SR1004 clinical isolate
Staphylococcus aureus [17] = assay: Ratio of eperezolid MIC to compound MIC for Staphylococcus aureus Smith
Staphylococcus aureus [18] = assay: Ratio of eperezolid MIC to compound MIC for Staphylococcus aureus SR20549 clinical isolate
Moraxella catarrhalis [19] = assay: Ratio of linezolid MIC to compound MIC for Moraxella catarrhalis SR26840 clinical isolate
Streptococcus pneumoniae [20] = assay: Ratio of linezolid MIC to compound MIC for Streptococcus pneumoniae SR26207 clinical isolate
Haemophilus influenzae [21] = assay: Ratio of linezolid MIC to compound MIC for Haemophilus influenzae SR27914 clinical isolate
Enterococcus faecium [22] = assay: Ratio of linezolid MIC to compound MIC for Enterococcus faecium SR7940 clinical isolate
Enterococcus faecalis [23] = assay: Ratio of linezolid MIC to compound MIC for Enterococcus faecalis SR1004 clinical isolate
Staphylococcus aureus [24] = assay: Ratio of linezolid MIC to compound MIC for Staphylococcus aureus Smith
Staphylococcus aureus [25] = assay: Ratio of linezolid MIC to compound MIC for Staphylococcus aureus SR20549 clinical isolate

SMILES | MIC (Haemophilus influenzae [1]) | MIC (Streptococcus pneumoniae [2]) | MIC (Moraxella catarrhalis [3]) | MIC (Enterococcus faecium [4]) | MIC (Enterococcus faecalis [5]) | MIC (Staphylococcus aureus [6]) | MIC (Staphylococcus aureus [7]) | MIC (Staphylococcus aureus [8]) | ED50 (Staphylococcus aureus [10]) | MIC (Staphylococcus aureus [11]) | also measured
O=C1O[C@@H](CNc2ccon2)CN1c1cc(F)c(N2CCNOCC2)c(F)c1 | 16 µg/mL (≈ 40.5 µM) | 0.125 µg/mL (≈ 0.316 µM) | 4 µg/mL (≈ 10.1 µM) | 1 µg/mL (≈ 2.53 µM) | 0.5 µg/mL (≈ 1.26 µM) | 16 µg/mL (≈ 40.5 µM) | 1 µg/mL (≈ 2.53 µM) | 0.5 µg/mL (≈ 1.26 µM) |  |  | 
CC(=S)NC[C@H]1CN(c2ccc(N3CCNN(C(=O)CO)CC3)c(F)c2)C(=O)O1 | 2 µg/mL (≈ 4.7 µM) | ≤ 0.063 µg/mL | 1 µg/mL (≈ 2.35 µM) | 0.5 µg/mL (≈ 1.18 µM) | 0.5 µg/mL (≈ 1.18 µM) | 8 µg/mL (≈ 18.8 µM) | 0.25 µg/mL (≈ 0.588 µM) | 0.5 µg/mL (≈ 1.18 µM) | 2.95 mg/kg | 0.25 µg/mL (≈ 0.588 µM) | ED50 (Staphylococcus aureus [9]): > 10 mg/kg; Ratio (Haemophilus influenzae [12]): 4; Ratio (Streptococcus pneumoniae [13]): 4; Ratio (Moraxella catarrhalis [14]): 4; Ratio (Enterococcus faecium [15]): 4; Ratio (Enterococcus faecalis [16]): 4; Ratio (Staphylococcus aureus [17]): 4; Ratio (Staphylococcus aureus [18]): 4; Ratio (Moraxella catarrhalis [19]): 4; Ratio (Streptococcus pneumoniae [20]): 4; Ratio (Haemophilus influenzae [21]): 4; Ratio (Enterococcus faecium [22]): 4; Ratio (Enterococcus faecalis [23]): 4; Ratio (Staphylococcus aureus [24]): 4; Ratio (Staphylococcus aureus [25]): 4
CC(=S)NC[C@H]1CN(c2cc(F)c(N3CCON(C(=O)CO)CC3)c(F)c2)C(=O)O1 | 4 µg/mL (≈ 9 µM) | 0.063 µg/mL (≈ 0.142 µM) | 1 µg/mL (≈ 2.25 µM) | 0.25 µg/mL (≈ 0.562 µM) | 0.25 µg/mL (≈ 0.562 µM) | 2 µg/mL (≈ 4.5 µM) | 0.25 µg/mL (≈ 0.562 µM) | 0.125 µg/mL (≈ 0.281 µM) |  |  | Ratio (Haemophilus influenzae [12]): 4; Ratio (Streptococcus pneumoniae [13]): 4; Ratio (Moraxella catarrhalis [14]): 4; Ratio (Enterococcus faecium [15]): 4; Ratio (Enterococcus faecalis [16]): 4; Ratio (Staphylococcus aureus [17]): 4; Ratio (Staphylococcus aureus [18]): 4; Ratio (Moraxella catarrhalis [19]): 4; Ratio (Streptococcus pneumoniae [20]): 4; Ratio (Haemophilus influenzae [21]): 4; Ratio (Enterococcus faecium [22]): 4; Ratio (Enterococcus faecalis [23]): 4; Ratio (Staphylococcus aureus [24]): 4; Ratio (Staphylococcus aureus [25]): 4
O=C(CO)N1CCN(c2c(F)cc(N3C[C@H](CNc4ccon4)OC3=O)cc2F)CCN1 | 16 µg/mL (≈ 35.4 µM) | 0.125 µg/mL (≈ 0.276 µM) | 16 µg/mL (≈ 35.4 µM) | 1 µg/mL (≈ 2.21 µM) | 0.25 µg/mL (≈ 0.553 µM) | 8 µg/mL (≈ 17.7 µM) | 0.5 µg/mL (≈ 1.11 µM) | 0.5 µg/mL (≈ 1.11 µM) | 2.18 mg/kg | 0.5 µg/mL (≈ 1.11 µM) | ED50 (Staphylococcus aureus [9]): 2.83 mg/kg
CC(=O)NC[C@H]1CN(c2cc(F)c(N3CCON(C(=O)CO)CC3)c(F)c2)C(=O)O1 | 16 µg/mL (≈ 37.3 µM) | 1 µg/mL (≈ 2.33 µM) | 8 µg/mL (≈ 18.7 µM) | 2 µg/mL (≈ 4.67 µM) | 4 µg/mL (≈ 9.34 µM) | 32 µg/mL (≈ 74.7 µM) | 2 µg/mL (≈ 4.67 µM) | 2 µg/mL (≈ 4.67 µM) |  |  | 
O=C(CO)N1CCN(c2c(F)cc(N3C[C@H](Cn4ccnn4)OC3=O)cc2F)CCO1 | 16 µg/mL (≈ 36.5 µM) | 1 µg/mL (≈ 2.28 µM) | 8 µg/mL (≈ 18.2 µM) | 2 µg/mL (≈ 4.56 µM) | 2 µg/mL (≈ 4.56 µM) | 16 µg/mL (≈ 36.5 µM) | 2 µg/mL (≈ 4.56 µM) | 1 µg/mL (≈ 2.28 µM) |  |  | 
O=C(CO)N1CCN(c2c(F)cc(N3C[C@H](Cn4ccnn4)OC3=O)cc2F)CCN1 | 8 µg/mL (≈ 18.3 µM) | 0.5 µg/mL (≈ 1.14 µM) | 4 µg/mL (≈ 9.14 µM) | 1 µg/mL (≈ 2.29 µM) | 1 µg/mL (≈ 2.29 µM) | 16 µg/mL (≈ 36.6 µM) | 2 µg/mL (≈ 4.57 µM) | 1 µg/mL (≈ 2.29 µM) | 1.71 mg/kg | 1 µg/mL (≈ 2.29 µM) | 
CC(=O)NC[C@H]1CN(c2cc(F)c(N3CCNOCC3)c(F)c2)C(=O)O1 | 16 µg/mL (≈ 43.2 µM) | 0.25 µg/mL (≈ 0.675 µM) | 4 µg/mL (≈ 10.8 µM) | 1 µg/mL (≈ 2.7 µM) | 2 µg/mL (≈ 5.4 µM) | 16 µg/mL (≈ 43.2 µM) | 1 µg/mL (≈ 2.7 µM) | 1 µg/mL (≈ 2.7 µM) |  |  | 
CC(=O)NC[C@H]1CN(c2ccc(N3CCNN(C(=O)CO)CC3)c(F)c2)C(=O)O1 | 16 µg/mL (≈ 39.1 µM) | 1 µg/mL (≈ 2.44 µM) | 8 µg/mL (≈ 19.5 µM) | 4 µg/mL (≈ 9.77 µM) | 2 µg/mL (≈ 4.88 µM) | 64 µg/mL (≈ 156 µM) | 2 µg/mL (≈ 4.88 µM) | 4 µg/mL (≈ 9.77 µM) |  |  | 
